From article PMC12951621 (Toxicology, 2025)

Columns and labels:
[1] = system: hTERT-RPTEC; assay: Uptake / intracellular accumulation and P ratio, hTERT-RPTEC in 96-well plates; type: in vitro ADME, human; conditions: 24 h, cell lysates and media
In short: (§1)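 Cells seeded uncoated at 32,000 per well in 96-well plates, grown 6 days at 37°C, 5% CO2, medium changed every 48 h. Exposed to test compound in 150 μL medium (PFAS 5 μM final). Medium sampled at 4 and 24 h; cells PBS-rinsed and M-PER lysed at 24 h. Acetonitrile precipitation with internal standards, then LC-MS/MS. Two-compartment model, P ratio = medium/cell concentration; n ≥ 3.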

[2] = system: hTERT-RPTEC-OAT1; assay: Directional transport, recovery and P ratio, hTERT-RPTEC-OAT1 Transwells; type: in vitro ADME, human; conditions: for Recovery pattern, apical (A→B) versus basolateral (B→A) treatment: 24 h, donor and recipient media and cell lysates
In short: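 hTERT-RPTEC-OAT1 cells seeded on fibronectin-coated (100 μg/mL, 1 h, 37°C) Transwells at 22,050 cells/insert. Cultured 2 days at 37°C, 5% CO2; inserts under 65 Ω×cm2 TEER excluded. Test compound (PFAS 5 μM final) added apically (A→B) or basolaterally (B→A), fresh medium opposite. Both chambers sampled at 4 and 24 h; cells lysed (M-PER, 10 min, RT) at 24 h. LC-MS/MS after acetonitrile precipitation with internal standards. Three-compartment Bayesian MCMC fit gave P1–P4; P ratio = P2P4/P1P3; n ≥ 4.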

[3] = system: hTERT-RPTEC-OAT1; type: in vitro ADME, human; conditions: 96-well plates; for Accumulation in cells versus medium: 24 h, cell lysates and media, OAT1-overexpressing cells
In short: as §1

[4] = set-up: species or system human; conditions: index chemical half-life 3.14 years divided by relative renal clearance
[5] = system: hTERT-RPTEC-OAT1; assay: TEER barrier integrity, hTERT-RPTEC-OAT1 Transwells; type: cell-based, human; conditions: 24 hrs post-treatment
In short: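 Resistance read with an epithelial voltohmmeter and Ag/AgCl probes after treatment. Blank-membrane resistance subtracted, then multiplied by 0.143 cm2 growth area; reported as Ω×cm2. Pre-treatment cultures under 65 Ω×cm2 excluded; n ≥ 4.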

[6] = system: hTERT-RPTEC-OAT1; assay: LDH release; type: cell-based, human; conditions: 24 hrs exposure, relative to vehicle controls, 96-well plates
In short: (§2)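 LDH activity measured with a biochemical kit in medium sampled after 24 h exposure to test compound. Expressed as % of vehicle-treated cultures. Compared by one-way ANOVA with Dunnett's post hoc test (p < 0.05). Replicates: n ≥ 3 in 96-well plates, n ≥ 4 in Transwells.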

[7] = system: hTERT-RPTEC-OAT1; assay: LDH release; type: cell-based, human; conditions: 24 hrs exposure, relative to vehicle controls, Transwells
In short: as §2

[8] = system: hTERT-RPTEC; assay: LDH release; type: cell-based, human; conditions: 24 hrs exposure, relative to vehicle controls, 96-well plates
In short: as §2

[9] = system: hTERT-RPTEC-OAT1; set-up: species or system human; conditions: 96-well plates, two-compartment model
In short: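 96-well P ratio (medium/cell concentration, two-compartment model, assuming P1 = P2) entered a physiologically based kidney model. CLrenal,free was calculated from renal arterial blood flow (QK), proximal tubule flow (QPT) and P ratio, and predictions were set against literature human in vivo values.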

[10] = applied from the basolateral side (B→A)

SMILES: O=S(=O)(O)CCC(F)(F)C(F)(F)C(F)(F)C(F)(F)C(F)(F)C(F)(F)C(F)(F)C(F)(F)F [8:2 FTS, 8:2 Fluorotelomer sulfonic acid]
- Accumulation in cells versus medium [1]: tended to accumulate more in cells
- Recovery pattern, apical (A→B) versus basolateral (B→A) treatment [2]: divergent recovery patterns depending on dosing orientation
- Accumulation in cells versus medium [3]: tended to accumulate more in cells

SMILES: O=S(=O)(O)C(F)(F)C(F)(F)C(F)(F)C(F)(F)F [PFBS, Perfluorobutanesulfonic acid]
- Predicted human half-life [4]: Days/Months

SMILES: O=C(O)C(F)(F)C(F)(F)C(F)(F)C(F)(F)C(F)(F)C(F)(F)C(F)(F)C(F)(F)C(F)(F)F [PFDA, Perfluorodecanoic acid]
- Accumulation in cells versus medium [1]: tended to accumulate more in cells
- TEER [5, 10]: small but significant decrease in TEER
- Recovery pattern, apical (A→B) versus basolateral (B→A) treatment [2]: divergent recovery patterns depending on dosing orientation
- Accumulation in cells versus medium [3]: tended to accumulate more in cells

SMILES: O=C(O)C(F)(F)C(F)(F)C(F)(F)C(F)(F)C(F)(F)F [PFHxA, Perfluorohexanoic acid]
- Predicted human half-life [4]: Days/Months

SMILES: O=C(O)C(F)(F)C(F)(F)C(F)(F)C(F)(F)C(F)(F)C(F)(F)C(F)(F)F [PFOA, Perfluorooctanoic acid]
- LDH release [6]: small but significant increase in LDH release

SMILES: O=S(=O)(O)C(F)(F)C(F)(F)C(F)(F)C(F)(F)C(F)(F)C(F)(F)C(F)(F)C(F)(F)F [PFOS, Perfluorooctanesulfonic acid]
- Recovery pattern, apical (A→B) versus basolateral (B→A) treatment [2]: divergent recovery patterns depending on dosing orientation

SMILES: O=C(O)C(F)(F)C(F)(F)C(F)(F)C(F)(F)C(F)(F)C(F)(F)C(F)(F)C(F)(F)C(F)(F)C(F)(F)F [PFUnDA, Perfluoroundecanoic acid]
- Accumulation in cells versus medium [1]: tended to accumulate more in cells
- TEER [5, 10]: small but significant decrease in TEER
- Recovery pattern, apical (A→B) versus basolateral (B→A) treatment [2]: divergent recovery patterns depending on dosing orientation
- Accumulation in cells versus medium [3]: tended to accumulate more in cells

SMILES: CCCCCCCC[N+](CCCCCCCC)(CCCCCCCC)CCCCCCCC.[Br-] [TAB, tetraoctyl ammonium bromide, reference compound]
- LDH release [7]: significant LDH release
- TEER [5]: pronounced reduction in TEER
- LDH release [8]: significant LDH release
- LDH release [6]: significant LDH release

SMILES: C[C@H](Cn1cnc2c(N)ncnc21)OCP(=O)(O)O [Tenofovir, Tenofovir (TFV), reference compound]
- Intracellular association ([2]; ratios of measured concentrations): higher intracellular association
- P ratio, OAT1-overexpressing cells versus parental cells [3]: roughly 100 fold lower
- Accumulation in cells versus medium [3]: enhanced accumulation in the OAT1-overexpressing cells
- Predicted renal clearance, OAT1-overexpressing cells versus parental cells [9]: significantly lower
